Data from ChEMBL document CHEMBL1926569, “Novel (E)-1-(4-methyl-2-(alkylamino)thiazol-5-yl)-3-arylprop-2-en-1-ones as potent antimicrobial agents” (2011).

How the values were obtained:
Penicillium ochrochloron [1] = assay: Antifungal activity against Penicillium ochrochloron ATCC 9112 after 72 hrs by serial dilution technique; format: functional; settings: ATCC 9112, 72 h
Procedure, shortened: (§1)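 Modified microdilution in 96-well plates. Fungi were kept on malt agar at 4 °C. Spores were washed off in sterile 0.85% saline with 0.1% Tween 80. Compounds were dissolved at 1 mg/ml in 5% DMSO with 0.1% Tween 80 and added to malt broth with inoculum. Plates were shaken at 160 rpm for 72 h at 28 °C. Duplicate, repeated three times.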

Salmonella typhimurium [2] = assay: Antibacterial activity against Salmonella Typhimurium ATCC 13311 after 24 hrs by microdilution method; format: functional, Salmonella enterica subsp. enterica serovar Typhimurium; settings: Salmonella enterica, ATCC 13311, 24 h
Procedure, shortened: (§2)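 Broth microdilution in 96-well plates. Bacterial suspensions were adjusted in sterile saline to 1.0 × 10⁵ CFU/ml, prepared daily and kept at 4 °C. Compound was added to LB broth with 1.0 × 10⁴ CFU per well and shaken at 160 rpm for 24 h at […] (so in the source). MIC is the lowest concentration with no visible growth under a binocular microscope. OD655 was also read. Duplicate, repeated three times.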

Aspergillus fumigatus [3] = assay: Ratio of ketoconazole to compound for Aspergillus fumigatus isolated from human; format: functional
Aspergillus niger [4] = assay: Ratio of bifonazole to compound for Aspergillus niger ATCC 6275; format: functional
Bacillus cereus [5] = assay: Antibacterial activity against clinical isolate of Bacillus cereus after 24 hrs by microdilution method; format: functional; procedure, shortened: as §2
Pseudomonas aeruginosa [6] = assay: Antibacterial activity against Pseudomonas aeruginosa ATCC 27853 incubated for 24 hrs followed by serial sub-cultivation for 24 hrs by microdilution; format: functional; settings: ATCC 27853, 24 h
Procedure, shortened: (§3)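 MBC: after the 24 h LB broth microdilution (1.0 × 10⁴ CFU per well, 160 rpm), wells were serially sub-cultured into fresh broth plates and incubated a further 24 h. MBC is the lowest concentration with no visible growth, taken as 99.5% killing of the original inoculum. Duplicate, repeated three times.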

Aspergillus fumigatus [7] = assay: Antifungal activity against Aspergillus fumigatus isolated from human incubated for 72 hrs followed by serial sub-cultivation for 72 hrs by serial dilution technique; format: functional
Procedure, shortened: (§4)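 MFC: material from 72 h malt broth microdilution wells was serially sub-cultured into fresh broth plates and incubated a further 72 h at 28 °C. Fungicidal concentration is taken from growth after sub-culture. Duplicate, repeated three times.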

Talaromyces funiculosus [8] = assay: Antifungal activity against Penicillium funiculosum ATCC 36839 incubated for 72 hrs followed by serial sub-cultivation for 72 hrs by serial dilution technique; format: functional; settings: ATCC 36839, 72 h; procedure, shortened: as §4
Candida albicans [9] = assay: Antifungal activity against Candida albicans isolated from human after 72 hrs by serial dilution technique; format: functional; procedure, shortened: as §1
Aspergillus niger [10] = assay: Antifungal activity against Aspergillus niger ATCC 6275 incubated for 72 hrs followed by serial sub-cultivation for 72 hrs by serial dilution technique; format: functional; settings: ATCC 6275, 72 h; procedure, shortened: as §4
Aspergillus ochraceus [11] = assay: Ratio of ketoconazole to compound for Aspergillus ochraceus ATCC 12066; format: functional
Aspergillus ochraceus [12] = assay: Ratio of bifonazole to compound for Aspergillus ochraceus ATCC 12066; format: functional
Aspergillus ochraceus [13] = assay: Antifungal activity against Aspergillus ochraceus ATCC 12066 incubated for 72 hrs followed by serial sub-cultivation for 72 hrs by serial dilution technique; format: functional; settings: ATCC 12066, 72 h; procedure, shortened: as §4
Staphylococcus aureus [14] = assay: Antibacterial activity against Staphylococcus aureus ATCC 6538 incubated for 24 hrs followed by serial sub-cultivation for 24 hrs by microdilution method; format: functional; settings: ATCC 6538, 24 h; procedure, shortened: as §3
Aspergillus flavus [15] = assay: Antifungal activity against Aspergillus flavus ATCC 9643 after 72 hrs by serial dilution technique; format: functional; settings: ATCC 9643, 72 h; procedure, shortened: as §1
Staphylococcus aureus [16] = assay: Antibacterial activity against Staphylococcus aureus ATCC 6538 after 24 hrs by microdilution method; format: functional; settings: ATCC 6538, 24 h; procedure, shortened: as §2
Candida albicans [17] = assay: Ratio of bifonazole to compound for Candida albicans isolated from human; format: functional
Escherichia coli [18] = assay: Antibacterial activity against Escherichia coli ATCC 35210 incubated for 24 hrs followed by serial sub-cultivation for 24 hrs by microdilution; format: functional; settings: ATCC 35210, 24 h; procedure, shortened: as §3
Micrococcus flavus [19] = assay: Antibacterial activity against Micrococcus flavus ATCC 10240 after 24 hrs by microdilution method; format: functional; settings: ATCC 10240, 24 h; procedure, shortened: as §2
Listeria monocytogenes [20] = assay: Antibacterial activity against Listeria monocytogenes NCTC 7973 after 24 hrs by microdilution method; format: functional; settings: NCTC 7973, 24 h; procedure, shortened: as §2
Penicillium ochrochloron [21] = assay: Ratio of ketoconazole to compound for Penicillium ochrochloron ATCC 9112; format: functional
Trichoderma viride [22] = assay: Ratio of bifonazole to compound for Trichoderma viride IAM 5061; format: functional
Candida albicans [23] = assay: Ratio of ketoconazole to compound for Candida albicans isolated from human; format: functional
Aspergillus niger [24] = assay: Antifungal activity against Aspergillus niger ATCC 6275 after 72 hrs by serial dilution technique; format: functional; settings: ATCC 6275, 72 h; procedure, shortened: as §1
Aspergillus flavus [25] = assay: Antifungal activity against Aspergillus flavus ATCC 9643 incubated for 72 hrs followed by serial sub-cultivation for 72 hrs by serial dilution technique; format: functional; settings: ATCC 9643, 72 h; procedure, shortened: as §4
Micrococcus flavus [26] = assay: Antibacterial activity against Micrococcus flavus ATCC 10240 incubated for 24 hrs followed by serial sub-cultivation for 24 hrs by microdilution; format: functional; settings: ATCC 10240, 24 h; procedure, shortened: as §3
Enterococcus faecalis [27] = assay: Antibacterial activity against Enterococcus faecalis isolated from human incubated for 24 hrs followed by serial sub-cultivation for 24 hrs by microdilution; format: functional; procedure, shortened: as §3
Talaromyces funiculosus [28] = assay: Ratio of bifonazole to compound for Penicillium funiculosum ATCC 36839; format: functional
Aspergillus ochraceus [29] = assay: Antifungal activity against Aspergillus ochraceus ATCC 12066 after 72 hrs by serial dilution technique; format: functional; settings: ATCC 12066, 72 h; procedure, shortened: as §1
Penicillium ochrochloron [30] = assay: Ratio of bifonazole to compound for Penicillium ochrochloron ATCC 9112; format: functional
Salmonella typhimurium [31] = assay: Antibacterial activity against Salmonella Typhimurium ATCC 13311 incubated for 24 hrs followed by serial sub-cultivation for 24 hrs by microdilution; format: functional, Salmonella enterica subsp. enterica serovar Typhimurium; settings: Salmonella enterica, ATCC 13311, 24 h; procedure, shortened: as §3
Trichoderma viride [32] = assay: Antifungal activity against Trichoderma viride IAM 5061 after 72 hrs by serial dilution technique; format: functional; settings: IAM 5061, 72 h; procedure, shortened: as §1
Penicillium ochrochloron [33] = assay: Antifungal activity against Penicillium ochrochloron ATCC 9112 incubated for 72 hrs followed by serial sub-cultivation for 72 hrs by serial dilution technique; format: functional; settings: ATCC 9112, 72 h; procedure, shortened: as §4
Escherichia coli [34] = assay: Antibacterial activity against Escherichia coli ATCC 35210 after 24 hrs by microdilution method; format: functional; settings: ATCC 35210, 24 h; procedure, shortened: as §2
Bacillus cereus [35] = assay: Antibacterial activity against clinical isolate of Bacillus cereus incubated for 24 hrs followed by serial sub-cultivation for 24 hrs by microdilution; format: functional; procedure, shortened: as §3
Pseudomonas aeruginosa [36] = assay: Ratio of ampicillin MIC to compound MIC for Pseudomonas aeruginosa ATCC 27853; format: functional
Listeria monocytogenes [37] = assay: Antibacterial activity against Listeria monocytogenes NCTC 7973 incubated for 24 hrs followed by serial sub-cultivation for 24 hrs by microdilution; format: functional; settings: NCTC 7973, 24 h; procedure, shortened: as §3
Candida albicans [38] = assay: Antifungal activity against Candida albicans isolated from human incubated for 72 hrs followed by serial sub-cultivation for 72 hrs by serial dilution technique; format: functional; procedure, shortened: as §4
Aspergillus ochraceus [39] = assay: Antifungal activity against Aspergillus ochraceus after 72 hrs by serial dilution technique
Talaromyces funiculosus [40] = assay: Antifungal activity against Penicillium funiculosum ATCC 36839 after 72 hrs by serial dilution technique; format: functional; settings: ATCC 36839, 72 h; procedure, shortened: as §1
Trichoderma viride [41] = assay: Antifungal activity against Trichoderma viride IAM 5061 incubated for 72 hrs followed by serial sub-cultivation for 72 hrs by serial dilution technique; format: functional; settings: IAM 5061, 72 h; procedure, shortened: as §4
Pseudomonas aeruginosa [42] = assay: Antibacterial activity against Pseudomonas aeruginosa ATCC 27853 after 24 hrs by microdilution method; format: functional; settings: ATCC 27853, 24 h; procedure, shortened: as §2
Enterococcus faecalis [43] = assay: Antibacterial activity against Enterococcus faecalis isolated from human after 24 hrs by microdilution method; format: functional; procedure, shortened: as §2

CCNc1nc(C)c(C(=O)/C=C/c2ccc([N+](=O)[O-])cc2)s1
31.5 µM: MIC (Candida albicans [9]) | MIC (Talaromyces funiculosus [40])
94.6 µM: MBC (Staphylococcus aureus [14]) | MIC (Staphylococcus aureus [16]) | MBC (Escherichia coli [18]) | MIC (Micrococcus flavus [19]) | MIC (Listeria monocytogenes [20]) | MBC (Micrococcus flavus [26]) | MIC (Escherichia coli [34]) | MBC (Bacillus cereus [35]) | MBC (Listeria monocytogenes [37])
63.1 µM: MIC (Penicillium ochrochloron [1]) | MIC (Bacillus cereus [5]) | MBC (Pseudomonas aeruginosa [6]) | MFC (Aspergillus fumigatus [7]) | MFC (Talaromyces funiculosus [8]) | MFC (Aspergillus niger [10]) | MIC (Aspergillus flavus [15]) | MBC (Enterococcus faecalis [27]) | MIC (Aspergillus ochraceus [29]) | MBC (Salmonella typhimurium [31]) | MFC (Candida albicans [38]) | MFC (Trichoderma viride [41])
47.3 µM: MIC (Salmonella typhimurium [2]) | MIC (Aspergillus niger [24]) | MIC (Trichoderma viride [32]) | MIC (Aspergillus ochraceus [39]) | MIC (Pseudomonas aeruginosa [42]) | MIC (Enterococcus faecalis [43])
10: Ratio (Aspergillus fumigatus [3]) | Ratio (Aspergillus niger [4]) | Ratio (Aspergillus ochraceus [11]) | Ratio (Aspergillus ochraceus [12]) | Ratio (Candida albicans [17]) | Ratio (Penicillium ochrochloron [21]) | Ratio (Trichoderma viride [22]) | Ratio (Candida albicans [23]) | Ratio (Talaromyces funiculosus [28]) | Ratio (Penicillium ochrochloron [30]) | Ratio (Pseudomonas aeruginosa [36])
78.8 µM: MFC (Aspergillus ochraceus [13]) | MFC (Aspergillus flavus [25]) | MFC (Penicillium ochrochloron [33])

CNc1nc(C)c(C(=O)/C=C/c2cccc(C)c2)s1
10: Ratio (Aspergillus fumigatus [3]) | Ratio (Aspergillus niger [4]) | Ratio (Aspergillus ochraceus [11]) | Ratio (Aspergillus ochraceus [12]) | Ratio (Candida albicans [17]) | Ratio (Penicillium ochrochloron [21]) | Ratio (Trichoderma viride [22]) | Ratio (Candida albicans [23]) | Ratio (Talaromyces funiculosus [28]) | Ratio (Penicillium ochrochloron [30]) | Ratio (Pseudomonas aeruginosa [36])
73.5 µM: MIC (Salmonella typhimurium [2]) | MIC (Bacillus cereus [5]) | MFC (Aspergillus fumigatus [7]) | MFC (Talaromyces funiculosus [8]) | MFC (Aspergillus niger [10]) | MFC (Aspergillus ochraceus [13]) | MIC (Staphylococcus aureus [16]) | MBC (Escherichia coli [18]) | MIC (Micrococcus flavus [19]) | MBC (Enterococcus faecalis [27]) | MFC (Penicillium ochrochloron [33]) | MFC (Candida albicans [38]) | MFC (Trichoderma viride [41]) | MIC (Pseudomonas aeruginosa [42])
36.8 µM: MIC (Penicillium ochrochloron [1]) | MIC (Aspergillus flavus [15]) | MIC (Aspergillus ochraceus [29]) | MIC (Trichoderma viride [32]) | MIC (Aspergillus ochraceus [39]) | MIC (Talaromyces funiculosus [40])
55.1 µM: MIC (Candida albicans [9]) | MIC (Escherichia coli [34]) | MIC (Enterococcus faecalis [43])
110 µM: MBC (Staphylococcus aureus [14]) | MIC (Listeria monocytogenes [20]) | MBC (Listeria monocytogenes [37])
91.9 µM: MBC (Pseudomonas aeruginosa [6]) | MFC (Aspergillus flavus [25]) | MBC (Micrococcus flavus [26]) | MBC (Salmonella typhimurium [31]) | MBC (Bacillus cereus [35])
37.8 µM: MIC (Aspergillus niger [24])
